From ChEMBL document CHEMBL2375314, “Mitochondrial-targeted protective properties of isolated diterpenoids from sideritis spp. in response to the deleterious changes induced by H2O2” (J Nat Prod, 2013)
Activity calls are given as the source filed them. No cut-off for these calls is given here.

Tests used:
[1] = Neurotoxicity in human U373MG cells assessed as change in cytosolic calcium level at 10 uM after 24 hrs by indo-1/AM staining-based fluorocytometric analysis (reference value: 91.1 +/- 12.5 nM); assay type: toxicity, cell-based; settings: u-373mg atcc
PC-12 [2] = experiment: Neuroprotective activity in rat PC12 cells assessed as reduction of H2O2-induced mitochondrial calcium level at 10 uM incubated for 24 hrs prior to H2O2 challenge measured after 30 mins by Rhod-2 staining-based fluorocytometric analysis (reference value: 1.7 +/- 0.01 nM); assay type: functional
In short: (§1)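 24 h exposure at 5 or 10 μM, optionally followed by 30 min H2O2 (0.1 mM PC12, 1 mM U373-MG). Cells loaded with Rhod-2/AM in Krebs normal-calcium medium for 40 min at 37 °C in the dark, then 30 min for ester hydrolysis. Fluorescence at ex 552/em 581 nm for 4 min, then 15 min after A23187 (5 μM). Ratio of post-ionophore maximum to basal, relative to control; mean ± SD, n = 9.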

U373 MG [3] = experiment: Neuroprotective activity in human U373MG cells assessed as inhibition of H2O2-induced caspase-3 activity at 5 to 10 uM incubated for 24 hrs prior to H2O2 challenge measured after 30 mins by fluorometric analysis in presence of Ac-DEVD-AMC; assay type: functional, cell-based; settings: U-373MG ATCC
In short: (§2)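 Cells held 24 h with 5 or 10 μM, H2O2 then applied for 30 min in challenge arms (0.1 mM PC12, 1 mM U373-MG). Total cell extract (20 μg) incubated with Ac-DEVD-AMC (20 μM) for 1 h at 37 °C. Released AMC read at ex 360/em 460 nm. Expressed as % of control; mean ± SD, n = 9.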

PC-12 [4] = experiment: Neuroprotective activity in rat PC12 cells assessed as protection against H2O2-induced reduction in mitochondrial membrane potential at 5 to 10 uM incubated for 24 hrs prior to H2O2 challenge measured after 30 mins by TMRM staining-based fluorocytometric analysis relative to control; assay type: functional, cell-based
In short: (§3)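 Cells given 5 or 10 μM for 24 h, then H2O2 for 30 min (0.1 mM PC12, 1 mM U373-MG) where challenged. Loaded in Krebs medium with 150 nM TMRM; fluorescence at ex 549/em 573 nm read for 45 min at 37 °C. FCCP (6 μM) plus oligomycin (0.25 μg/mL) then added for maximal depolarization and read 15 min. Value from maximal minus basal fluorescence, as % of control; mean ± SD, n = 9.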

[5] = Neurotoxicity in human U373MG cells assessed as caspase-3 activation at 5 to 10 uM after 24 hrs by fluorometric analysis in presence of Ac-DEVD-AMC; assay type: toxicity, cell-based; settings: u-373mg atcc; in short: as §2
[6] = Neurotoxicity in human U373MG cells assessed as effect on cellular ATP level at 5 to 10 uM after 24 hrs by HPLC analysis; assay type: toxicity, cell-based; settings: u-373mg atcc
In short: (§4)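 After 24 h at 5 or 10 μM, with or without H2O2 for 30 min (0.1 mM PC12; 1 mM U373-MG), cells extracted in 0.6 M HClO4/25 mM EDTA and neutralized with KOH/Tris. Reversed-phase C18 HPLC, isocratic 100 mM KH2PO4 (pH 6.5)/1% methanol at 1 mL/min, UV at 254 nm. Quantified against an ATP standard curve (0.25–5 μM), normalized to protein, as % of control; mean ± SD, n = 9.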

U373 MG [7] = experiment: Neuroprotective activity in human U373MG cells assessed as decrease in H2O2-induced cytosolic calcium level at 10 uM incubated for 24 hrs prior to H2O2 challenge measured after 30 mins by indo-1/AM staining-based fluorocytometric analysis (reference value: 482.7 +/- 14.5 nM); assay type: functional, U-373MG ATCC
U373 MG [8] = experiment: Neuroprotective activity in human U373MG cells assessed as reduction of H2O2-induced mitochondrial calcium level at 5 uM incubated for 24 hrs prior to H2O2 challenge measured after 30 mins by Rhod-2 staining-based fluorocytometric analysis (reference value: 1.5 +/- 0.02 nM); assay type: functional, U-373MG ATCC; in short: as §1
PC-12 [9] = experiment: Neuroprotective activity in rat PC12 cells assessed as decrease in H2O2-induced cytosolic calcium level at 5 uM incubated for 24 hrs prior to H2O2 challenge measured after 30 mins by indo-1/AM staining-based fluorocytometric analysis (reference value: 395.9 +/- 15.9 nM); assay type: functional
PC-12 [10] = experiment: Neurotoxicity in rat PC12 cells assessed as effect on cellular ATP level at 5 to 10 uM after 24 hrs by HPLC analysis; assay type: toxicity, cell-based; settings: pc-12, 24 h; in short: as §4
U373 MG [11] = experiment: Neuroprotective activity in human U373MG cells assessed as protection against H2O2-induced reduction in mitochondrial membrane potential at 5 to 10 uM incubated for 24 hrs prior to H2O2 challenge measured after 30 mins by TMRM staining-based fluorocytometric analysis relative to control; assay type: functional, cell-based; settings: U-373MG ATCC; in short: as §3
PC-12 [12] = experiment: Neurotoxicity in rat PC12 cells assessed as change in cytosolic calcium level at 10 uM after 24 hrs by indo-1/AM staining-based fluorocytometric analysis (reference value: 51.3 +/- 11.3 nM); assay type: toxicity, cell-based; settings: pc-12, 24 h
[13] = Neurotoxicity in human U373MG cells assessed as change in mitochondrial calcium level at 10 uM after 24 hrs by Rhod-2 staining-based fluorocytometric analysis (reference value: 1 +/- 0.03 nM); assay type: toxicity, cell-based; settings: u-373mg atcc; in short: as §1
PC-12 [14] = experiment: Neurotoxicity in rat PC12 cells assessed as change in mitochondrial calcium level at 5 uM after 24 hrs by Rhod-2 staining-based fluorocytometric analysis (reference value: 1 +/- 0.02 nM); assay type: toxicity, cell-based; settings: pc-12, 24 h; in short: as §1
U373 MG [15] = experiment: Neuroprotective activity in human U373MG cells assessed as decrease in H2O2-induced cytosolic calcium level at 5 uM incubated for 24 hrs prior to H2O2 challenge measured after 30 mins by indo-1/AM staining-based fluorocytometric analysis (reference value: 482.7 +/- 14.5 nM); assay type: functional, U-373MG ATCC
PC-12 [16] = experiment: Neuroprotective activity in rat PC12 cells assessed as decrease in H2O2-induced cytosolic calcium level at 10 uM incubated for 24 hrs prior to H2O2 challenge measured after 30 mins by indo-1/AM staining-based fluorocytometric analysis (reference value: 395.9 +/- 15.9 nM); assay type: functional
PC-12 [17] = experiment: Neurotoxicity in rat PC12 cells assessed as change in mitochondrial calcium level at 10 uM after 24 hrs by Rhod-2 staining-based fluorocytometric analysis (reference value: 1 +/- 0.02 nM); assay type: toxicity, cell-based; settings: pc-12, 24 h; in short: as §1
PC-12 [18] = experiment: Neuroprotective activity in rat PC12 cells assessed as reduction of H2O2-induced mitochondrial calcium level at 5 uM incubated for 24 hrs prior to H2O2 challenge measured after 30 mins by Rhod-2 staining-based fluorocytometric analysis (reference value: 1.7 +/- 0.01 nM); assay type: functional; in short: as §1
PC-12 [19] = experiment: Neuroprotective activity in rat PC12 cells assessed as protection against H2O2-induced reduction in cellular ATP level at 5 to 10 uM incubated for 24 hrs prior to H2O2 challenge measured after 30 mins by HPLC analysis; assay type: functional, cell-based; in short: as §4
U373 MG [20] = experiment: Neuroprotective activity in human U373MG cells assessed as protection against H2O2-induced reduction in cellular ATP level at 5 to 10 uM incubated for 24 hrs prior to H2O2 challenge measured after 30 mins by HPLC analysis; assay type: functional, cell-based; settings: U-373MG ATCC; in short: as §4
PC-12 [21] = experiment: Neurotoxicity in rat PC12 cells assessed as change in mitochondrial membrane potential at 5 to 10 uM after 24 hrs by TMRM staining-based fluorocytometric analysis relative to control; assay type: toxicity, cell-based; settings: pc-12, 24 h; in short: as §3
PC-12 [22] = experiment: Neuroprotective activity in rat PC12 cells assessed as inhibition of H2O2-induced caspase-3 activity at 5 to 10 uM incubated for 24 hrs prior to H2O2 challenge measured after 30 mins by fluorometric analysis in presence of Ac-DEVD-AMC; assay type: functional, cell-based; in short: as §2
PC-12 [23] = experiment: Neurotoxicity in rat PC12 cells assessed as caspase-3 activation at 5 to 10 uM after 24 hrs by fluorometric analysis in presence of Ac-DEVD-AMC; assay type: toxicity, cell-based; settings: pc-12, 24 h; in short: as §2
[24] = Neurotoxicity in human U373MG cells assessed as change in mitochondrial membrane potential at 5 to 10 uM after 24 hrs by TMRM staining-based fluorocytometric analysis relative to control; assay type: toxicity, cell-based; settings: u-373mg atcc; in short: as §3
PC-12 [25] = experiment: Neurotoxicity in rat PC12 cells assessed as change in cytosolic calcium level at 5 uM after 24 hrs by indo-1/AM staining-based fluorocytometric analysis (reference value: 51.3 +/- 11.3 nM); assay type: toxicity, cell-based; settings: pc-12, 24 h
[26] = Neurotoxicity in human U373MG cells assessed as change in cytosolic calcium level at 5 uM after 24 hrs by indo-1/AM staining-based fluorocytometric analysis (reference value: 91.1 +/- 12.5 nM); assay type: toxicity, cell-based; settings: u-373mg atcc
U373 MG [27] = experiment: Neuroprotective activity in human U373MG cells assessed as reduction of H2O2-induced mitochondrial calcium level at 10 uM incubated for 24 hrs prior to H2O2 challenge measured after 30 mins by Rhod-2 staining-based fluorocytometric analysis (reference value: 1.5 +/- 0.02 nM); assay type: functional, U-373MG ATCC; in short: as §1
[28] = Neurotoxicity in human U373MG cells assessed as change in mitochondrial calcium level at 5 uM after 24 hrs by Rhod-2 staining-based fluorocytometric analysis (reference value: 1 +/- 0.03 nM); assay type: toxicity, cell-based; settings: u-373mg atcc; in short: as §1

SMILES | Activity [1] | Activity (PC-12 [2]) | Activity (PC-12 [4]) | Activity [5] | Activity [6] | Activity (U373 MG [7]) | Activity (U373 MG [8]) | Activity (PC-12 [9]) | Activity (PC-12 [10]) | Activity (PC-12 [12]) | Activity [13] | Activity (PC-12 [14]) | Activity (U373 MG [15]) | Activity (PC-12 [16]) | Activity (PC-12 [17]) | Activity (PC-12 [18]) | Activity (PC-12 [19]) | Activity (PC-12 [21]) | Activity (PC-12 [22]) | Activity (PC-12 [23]) | also measured
C=CC(=C)CC[C@H]1[C@]2(C)CCC[C@](C)(CO)[C@H]2[C@H](O)C[C@]1(C)O [ANDALUSOL] | 98 nM | 1.2 nM | Active | Non-toxic | Non-toxic | 166.2 nM | 1.15 nM | 185.8 nM | Non-toxic | 56.8 nM | 0.99 nM | 1.05 nM | 189.6 nM | 174.8 nM | 1.09 nM | 1.3 nM | Active | Non-toxic | Active | Non-toxic | Activity (U373 MG [3]): Active; Activity (U373 MG [11]): Active; Activity (U373 MG [20]): Active; Activity [24]: Non-toxic; Activity (PC-12 [25]): 56.5 nM; Activity [26]: 92.2 nM; Activity (U373 MG [27]): 1.09 nM; Activity [28]: 0.97 nM
CC1(C)CCC[C@]2(C)[C@@H]1C[C@H](O)[C@@]13C=C[C@@](CO)(C1)[C@H](O)C[C@@H]23 [CONCHITRIOL] | 98 nM | 1.3 nM | Active | Non-toxic | Non-toxic | 430.9 nM | 1.48 nM | 188.8 nM | Non-toxic | 60.6 nM | 0.97 nM | 1.08 nM | 479.6 nM | 192.6 nM | 1.05 nM | 1.4 nM | Active | Non-toxic | Active | Non-toxic | Activity [24]: Non-toxic; Activity (PC-12 [25]): 53.5 nM; Activity [26]: 93.2 nM; Activity (U373 MG [27]): 1.45 nM; Activity [28]: 0.99 nM
CC1(C)CCC[C@H]2C1=CC[C@H]1C[C@@](C)([C@@H](O)CO)C[C@@H](O)[C@@]12C [LAGASCATRIOL] | 98.1 nM | 1.5 nM | Active | Non-toxic | Non-toxic | 208.5 nM | 1.22 nM | 202.5 nM | Non-toxic | 51.4 nM | 1.05 nM | 0.9 nM | 222.5 nM | 187.7 nM | 0.98 nM | 1.4 nM | Active | Non-toxic | Active | Non-toxic | Activity (U373 MG [3]): Active; Activity (U373 MG [11]): Active; Activity (U373 MG [20]): Active; Activity [24]: Non-toxic; Activity (PC-12 [25]): 63.5 nM; Activity [26]: 102.1 nM; Activity (U373 MG [27]): 1.17 nM; Activity [28]: 1.02 nM
